Assays:
Adenosine receptor A1 [1] = target: T1, Adenosine receptor A1 (Homo sapiens, UniProt P30542); experiment: Displacement of [3H]DPCPX from human Adenosine A1 receptor expressed in CHO cells; range 210-376; format: cell-based
T1 sequence (P30542 whole entry): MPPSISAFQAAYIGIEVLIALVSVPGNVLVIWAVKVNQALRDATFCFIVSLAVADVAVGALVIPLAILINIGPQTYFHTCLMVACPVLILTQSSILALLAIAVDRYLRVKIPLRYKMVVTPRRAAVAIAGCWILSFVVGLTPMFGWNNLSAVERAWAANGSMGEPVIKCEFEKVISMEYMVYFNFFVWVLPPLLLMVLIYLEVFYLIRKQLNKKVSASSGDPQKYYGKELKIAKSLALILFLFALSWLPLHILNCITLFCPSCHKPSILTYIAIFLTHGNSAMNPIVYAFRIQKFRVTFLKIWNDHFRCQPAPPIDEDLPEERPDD

[2] = target: Adenosine receptors; A2b & A3 (Homo sapiens) (UniProt P29275+P0DMS8); experiment: Selectivity ratio (h2B/hA3); format: protein assay
Adenosine receptor A3 [3] = target: T2, Adenosine receptor A3 (Homo sapiens, UniProt P0DMS8); experiment: biochemical
T2 sequence (P0DMS8 whole entry): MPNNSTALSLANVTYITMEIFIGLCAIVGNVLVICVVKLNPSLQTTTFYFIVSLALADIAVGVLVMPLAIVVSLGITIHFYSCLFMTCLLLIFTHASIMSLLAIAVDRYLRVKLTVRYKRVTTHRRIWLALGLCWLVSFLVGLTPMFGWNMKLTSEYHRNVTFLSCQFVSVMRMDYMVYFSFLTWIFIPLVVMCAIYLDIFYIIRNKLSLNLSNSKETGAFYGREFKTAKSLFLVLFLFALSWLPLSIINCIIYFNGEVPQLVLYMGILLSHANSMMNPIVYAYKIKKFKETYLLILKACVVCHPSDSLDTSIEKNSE

Adenosine receptor A2b [4] = target: T3, Adenosine receptor A2b (Homo sapiens, UniProt P29275); experiment: Displacement of [3H]DPCPX from human Adenosine A2B receptor expressed in HEK293 cells; range 127-203; format: cell-based
T3 sequence (P29275 whole entry): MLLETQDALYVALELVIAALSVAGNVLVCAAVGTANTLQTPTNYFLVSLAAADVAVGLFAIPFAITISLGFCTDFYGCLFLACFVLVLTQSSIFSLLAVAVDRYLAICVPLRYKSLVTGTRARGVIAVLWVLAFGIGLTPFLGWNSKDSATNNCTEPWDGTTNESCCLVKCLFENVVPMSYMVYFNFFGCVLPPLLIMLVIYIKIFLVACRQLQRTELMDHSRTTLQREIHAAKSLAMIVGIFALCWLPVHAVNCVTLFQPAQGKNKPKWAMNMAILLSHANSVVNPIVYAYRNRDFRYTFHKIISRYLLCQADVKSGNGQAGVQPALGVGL
How it was run: (§1)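 HEK-293 membranes expressing the human receptor were incubated 60 min at 25 °C. Six to eight test concentrations were used. Nonspecific binding was set with NECA. n = 3-6.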

[5] = target: Adenosine receptors; A1 & A3 (Homo sapiens) (UniProt P30542+P0DMS8); experiment: Selectivity ratio (hA1/hA3); format: protein assay
Adenosine receptor A2a [6] = target: T4, Adenosine receptor A2a (Homo sapiens, UniProt P29274); experiment: Displacement of [3H]SCH-58261 from human Adenosine A2A receptor expressed in HEK293 cells; range 18-33; format: cell-based
T4 sequence (P29274 whole entry): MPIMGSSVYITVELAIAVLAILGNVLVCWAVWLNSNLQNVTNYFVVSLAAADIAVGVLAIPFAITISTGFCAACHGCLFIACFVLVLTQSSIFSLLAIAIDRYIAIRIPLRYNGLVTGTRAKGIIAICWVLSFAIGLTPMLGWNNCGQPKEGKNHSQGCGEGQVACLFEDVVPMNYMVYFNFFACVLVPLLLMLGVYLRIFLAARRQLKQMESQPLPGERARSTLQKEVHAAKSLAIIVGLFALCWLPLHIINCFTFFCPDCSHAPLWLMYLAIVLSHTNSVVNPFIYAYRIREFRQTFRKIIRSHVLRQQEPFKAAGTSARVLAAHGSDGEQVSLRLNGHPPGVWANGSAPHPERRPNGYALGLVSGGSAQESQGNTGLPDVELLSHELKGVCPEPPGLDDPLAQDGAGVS

Adenosine receptor A2b [7] = target: T3, Adenosine receptor A2b; experiment: Displacement of [3H]DPCPX from human Adenosine A2B receptor expressed in HEK293 cells; range 235-347; format: cell-based
How it was run: (§2)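 Competition binding on membranes of HEK-293 cells carrying recombinant human A2B receptor. Incubation 60 min at 25 °C in 50 mM Tris HCl pH 7.4 with 10 mM MgCl2, 1 mM EDTA, 0.1 mM benzamidine and 2 IU/mL adenosine deaminase. Radioligand 40 nM [3H]DPCPX, at least six to eight test concentrations. NECA defined nonspecific binding. Bound ligand separated on glass-fibre filters and counted; n = 3-6.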

Adenosine receptor A1 [8] = target: T1, Adenosine receptor A1; experiment: Displacement of [3H]DPCPX from human Adenosine A1 receptor expressed in CHO cells; range 654-856; format: cell-based
Adenosine receptor A3 [9] = target: T2, Adenosine receptor A3; experiment: Displacement of [3H]MRE3008-F20 from human Adenosine A3 receptor expressed in HEK cells; range 0.64-0.86; format: cell-based, HEK293
Adenosine receptor A3 [10] = target: T2, Adenosine receptor A3; experiment: Inhibition of IB-MECA agonist-mediated cAMP production in CHO cell membranes expressing human Adenosine A3 receptor; range […]; format: functional, cell-based
How it was run: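 Human A3-CHO membranes (in 50 mM Tris HCl, 10 mM MgCl2, 1 mM EDTA, pH 7.4) were preincubated for 10 min at 37 °C with 5 µM GTP, 0.5 mM Ro 20-1724 and 2.0 IU/mL adenosine deaminase. IB-MECA (100 nM) or antagonist was then added with 1 mM ATP and forskolin for 10 min. The reaction was stopped by 2 min boiling. cAMP was measured by [3H]cAMP competitive protein binding using beef adrenal binding protein, 150 min at 4 °C.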

Adenosine receptor A2a [11] = target: T4, Adenosine receptor A2a; experiment: Displacement of [3H]SCH-58261 from human Adenosine A2A receptor expressed in HEK293 cells; range 112-177; format: cell-based
Adenosine receptor A2a [12] = target: T4, Adenosine receptor A2a; experiment: Displacement of [3H]SCH-58261 from human Adenosine A2A receptor expressed in HEK293 cells; range 300-414; format: cell-based
Adenosine receptor A2b [13] = target: T3, Adenosine receptor A2b; experiment: Displacement of [3H]DPCPX from human Adenosine A2B receptor expressed in HEK293 cells; range 32-51; format: cell-based
How it was run: (§3)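 Membranes from HEK-293 cells with human recombinant A2B receptor. Incubation 60 min at 25 °C in 50 mM Tris HCl, 10 mM MgCl2, 1 mM EDTA, 0.1 mM benzamidine, pH 7.4, with 2 IU/mL adenosine deaminase and 40 nM [3H]DPCPX. At least six to eight test concentrations. Nonspecific binding defined with NECA. n = 3-6.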

Adenosine receptor A3 [14] = target: T2, Adenosine receptor A3; experiment: Displacement of [3H]MRE3008-F20 from human Adenosine A3 receptor expressed in HEK cells; range 2.7-3.4; format: cell-based, HEK293
Adenosine receptor A1 [15] = target: T1, Adenosine receptor A1; experiment: Displacement of [3H]DPCPX from human Adenosine A1 receptor expressed in CHO cells; range 453-609; format: cell-based
How it was run: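 Human recombinant A1 receptor in CHO cell membranes, resuspended in 50 mM Tris HCl pH 7.4. Displacement run 120 min at 25 °C with 1 nM [3H]DPCPX, 50 µg protein per assay, and at least six to eight test concentrations. Nonspecific binding defined with CHA. Bound and free separated on glass-fiber filters; filter radioactivity counted. n = 3-6.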

Adenosine receptor A2a [16] = target: T4, Adenosine receptor A2a; experiment: Displacement of [3H]SCH-58261 from human Adenosine A2A receptor expressed in HEK293 cells; range 134-190; format: cell-based
Adenosine receptor A3 [17] = target: T2, Adenosine receptor A3; experiment: biochemical; remark: listed apart in the source
Adenosine receptor A2b [18] = target: T3, Adenosine receptor A2b; experiment: Displacement of [3H]DPCPX from human Adenosine A2B receptor expressed in HEK293 cells; range 68-105; format: cell-based; how it was run: as §3
Adenosine receptor A1 [19] = target: T1, Adenosine receptor A1; experiment: Displacement of [3H]DPCPX from human Adenosine A1 receptor expressed in CHO cells; range 330-486; format: cell-based
Adenosine receptor A3 [20] = target: T2, Adenosine receptor A3; experiment: Displacement of [3H]MRE3008-F20 from human Adenosine A3 receptor expressed in HEK cells; range 0.61-0.84; format: cell-based, HEK293
Adenosine receptor A2a [21] = target: T4, Adenosine receptor A2a; experiment: Displacement of [3H]SCH-58261 from human Adenosine A2A receptor expressed in HEK293 cells; range 25-40; format: cell-based
Adenosine receptor A2b [22] = target: T3, Adenosine receptor A2b; experiment: Displacement of [3H]DPCPX from human Adenosine A2B receptor expressed in HEK293 cells; range 105-170; format: cell-based; how it was run: as §2
Adenosine receptor A1 [23] = target: T1, Adenosine receptor A1; experiment: Displacement of [3H]DPCPX from human Adenosine A1 receptor expressed in CHO cells; range 264-463; format: cell-based
How it was run: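 Competition binding on membranes of CHO cells stably expressing human A1 receptor, resuspended in 50 mM Tris HCl pH 7.4. Incubation 120 min at 25 °C with 1 nM [3H]DPCPX, 50 µg protein per assay and at least six to eight test concentrations. CHA defined nonspecific binding. Bound ligand separated on glass-fibre filters and counted; n = 3-6.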

Adenosine receptor A1 [24] = target: T1, Adenosine receptor A1; experiment: Displacement of [3H]DPCPX from human Adenosine A1 receptor expressed in CHO cells; range 358-468; format: cell-based
Adenosine receptor A2b [25] = target: T3, Adenosine receptor A2b; experiment: Displacement of [3H]DPCPX from human Adenosine A2B receptor expressed in HEK293 cells; range 43-58; format: cell-based; how it was run: as §1
Adenosine receptor A2a [26] = target: T4, Adenosine receptor A2a; experiment: Displacement of [3H]SCH-58261 from human Adenosine A2A receptor expressed in HEK293 cells; range 102-215; format: cell-based
Adenosine receptor A3 [27] = target: T2, Adenosine receptor A3; experiment: Displacement of [3H]MRE3008-F20 from human Adenosine A3 receptor expressed in HEK cells; range 0.12-0.37; format: cell-based, HEK293

CCCCn1cc2c(nc(NC(=O)Nc3ccc(C)cc3)n3nc(-c4ccco4)nc23)n1
Ki (Adenosine receptor A1 [1]): 0.281 µM | Ratio [2]: 767 | Ki (Adenosine receptor A3 [3]): 0.00021 µM | Ki (Adenosine receptor A2b [4]): 0.161 µM | Ratio [5]: 1340 | Ki (Adenosine receptor A2a [6]): 0.024 µM

Cn1cc2c(nc(NC(=O)Nc3ccc(C(F)(F)F)cc3)n3nc(-c4ccco4)nc23)n1
Ki (Adenosine receptor A2b [7]): 0.286 µM | Ki (Adenosine receptor A1 [8]): 0.75 µM | Ki (Adenosine receptor A3 [9]): 0.00074 µM | Ratio [2]: 386 | Ratio [5]: 1010 | IC50 (Adenosine receptor A3 [10]): 0.0066 µM | Ki (Adenosine receptor A2a [11]): 0.14 µM

CCn1cc2c(nc(NC(=O)Nc3ccc(Cl)c(Cl)c3)n3nc(-c4ccco4)nc23)n1
Ki (Adenosine receptor A2a [12]): 0.352 µM | Ki (Adenosine receptor A2b [13]): 0.04 µM | Ratio [2]: 13 | Ki (Adenosine receptor A3 [14]): 0.003 µM | Ratio [5]: 175 | Ki (Adenosine receptor A1 [15]): 0.526 µM

CCn1cc2c(nc(NC(=O)Nc3ccc(Cl)cc3)n3nc(-c4ccco4)nc23)n1
Ki (Adenosine receptor A2a [16]): 0.16 µM | Ki (Adenosine receptor A3 [17]): 0.0002 µM | Ratio [2]: 425 | Ki (Adenosine receptor A2b [18]): 0.085 µM | Ratio [5]: 2000 | Ki (Adenosine receptor A1 [19]): 0.4 µM

CCCCn1cc2c(nc(NC(=O)Nc3ccc(C(F)(F)F)cc3)n3nc(-c4ccco4)nc23)n1
Ki (Adenosine receptor A3 [20]): 0.00072 µM | Ki (Adenosine receptor A2a [21]): 0.031 µM | Ratio [2]: 181 | Ki (Adenosine receptor A2b [22]): 0.13 µM | Ratio [5]: 486 | Ki (Adenosine receptor A1 [23]): 0.35 µM

CCCCn1cc2c(nc(NC(=O)Nc3ccccc3)n3nc(-c4ccco4)nc23)n1
Ki (Adenosine receptor A1 [24]): 0.409 µM | Ratio [2]: 238 | Ki (Adenosine receptor A2b [25]): 0.05 µM | Ki (Adenosine receptor A2a [26]): 0.148 µM | Ratio [5]: 1950 | Ki (Adenosine receptor A3 [27]): 0.00021 µM
